# Screening results as filed in PubChem BioAssay.
# Rows were chosen to be rich in hits. Some 5.8% of all compounds tested hit in one or more screens of this group.
# T cruzi growth-1 = blocks T. cruzi growth in NIH3T3 culture. T. cruzi beta-gal in NIH3T3, GalScreen luminescence, 90 h. AID 624255. actives 5.9% (n = 77,000). inhibition, % at 8.34 µM;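 active means mean inhibition above about 93%, with at least 55% of replicates each passing it, limit read from the data, passing the limit was not always enough; inconclusive means only one of those two conditions holds; inactive means neither condition holds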
# IDH1 R132H inh = inhibitors of human IDH1 R132H; O75874; IDH1 R132H reductase, diaphorase/resazurin fluorescence, 60 min; inhibition, % at 10 µM; actives 0.18% (n = 70,000); AID 624101; in the data active means inhibition above about 34%; inconclusive means no clear call, values can overlap the other calls; inactive means below about 11%;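 further: 0% = DMSO and 100% = no enzyme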
# Pf Dd2 growth = P. falciparum Dd2 growth inhibition. actives 2.3% (n = 94,000). activity change, % at 10 µM. SYBR Green, 72 h; hits give low values. AID 1159554; in the data active means activity change below about -80%; inconclusive means no clear call, values can overlap the other calls
# GASC1 inh = blocks human GASC-1 (KDM4C) demethylase activity | GST-KDM4C 2-372, H3K9me3 peptide, LANCE TR-FRET | inhibition, % at 12.5 µM | actives 0.15% (n = 96,000) | AID 720574;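 active means mean replicate inhibition above about 25%, with at least 55% of replicates also reaching it, limit read from the data, passing the limit was not always enough; inconclusive means only one of those two conditions met; inactive means neither condition met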
# Target sequence (Q9H3R0 2-372 limits assumed): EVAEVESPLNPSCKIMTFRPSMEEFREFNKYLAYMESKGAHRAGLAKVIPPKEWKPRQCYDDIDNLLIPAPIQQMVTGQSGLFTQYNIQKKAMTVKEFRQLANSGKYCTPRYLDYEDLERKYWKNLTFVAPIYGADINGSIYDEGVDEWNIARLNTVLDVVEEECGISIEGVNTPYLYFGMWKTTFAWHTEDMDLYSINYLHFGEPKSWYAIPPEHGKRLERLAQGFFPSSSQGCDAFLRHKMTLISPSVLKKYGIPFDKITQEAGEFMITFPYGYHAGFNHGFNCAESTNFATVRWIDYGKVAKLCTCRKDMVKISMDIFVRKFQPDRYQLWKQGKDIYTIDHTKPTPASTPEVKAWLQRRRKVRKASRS
#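 Test system: N-terminal GST-fused human GASC-1 (KDM4C) fragment, residues 2-372; quantity: GASC-1 enzyme at 10 nM final in reaction; dosing: single dose; schedule: 30 min demethylation and 1 h detection at room temperature; signal: LANCE TR-FRET, excitation 340 nm, emissions 618 and 671 nm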
# T cruzi growth-2 = inhibitors of T. cruzi proliferation. shares compounds with T cruzi growth-1. T. cruzi beta-gal in NIH3T3, GalScreen luminescence, 90 h. inhibition, % at 8.35 µM. actives 72% (n = 5,600). AID 651739;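 active means mean replicate inhibition above about 95% and at least 55% of replicates individually reaching it, limit read from the data; inconclusive means only one of the two criteria is met; inactive means neither criterion is met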
# T cruzi growth-3 = Trypanosoma cruzi proliferation inhibition; shares compounds with T cruzi growth-1; T. cruzi beta-gal in NIH3T3, GalScreen luminescence, 90 h; inhibition, % at 2.09 µM; actives 21% (n = 5,600); AID 651740;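 active means mean inhibition above about 95%, with at least 55% of replicates also reaching it, limit read from the data; inconclusive means meets just one of the two conditions; inactive means meets neither condition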;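 further: plate controls were neutral control median for no effect and positive control median for full effect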
# 3T3 cytotox = NIH/3T3 (mouse) viability loss; shares compounds with T cruzi growth-1; cytotoxicity (signal decrease), % at 8.35 µM; AID 651742; NIH/3T3 viability, CellTiter-Glo ATP luminescence, 90 h; actives 14% (n = 5,600);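 active means mean signal decrease across replicates above about 35% based on untreated-well scatter, with enough replicates individually passing, limit read from the data; inconclusive means no rule stated though some were filed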;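 further: 0% = median of neutral control wells and 100% = median of positive control wells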
# 3T3 cytotox 2 = kills mouse NIH/3T3 fibroblasts; shares compounds with T cruzi growth-1; NIH/3T3 viability, CellTiter-Glo ATP luminescence, 90 h; actives 56% (n = 5,600); inhibition, % at 24.9 µM;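 active means mean loss of cell viability signal at or above a set limit, and enough replicates individually reaching it; inconclusive means meets only the mean limit or only the replicate share; inactive means meets neither condition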;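 further: 0% = median of neutral control wells and 100% = median of positive control wells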
# * = called active by the depositor; ? = inconclusive; · = no result given; + = active, no number.
SMILES,T cruzi growth-1,IDH1 R132H inh,Pf Dd2 growth,GASC1 inh,T cruzi growth-2,T cruzi growth-3,3T3 cytotox,3T3 cytotox 2
COc1ccc(NC(=O)CN2C(=O)COc3ccc(Cl)cc32)cc1,·,-1,·,·,·,·,·,·
N#C[C@H]1[C@H](c2ccc(-c3cccc(F)c3)cc2)[C@H](CO)N1S(=O)(=O)c1cccc(F)c1,96*,·,-37,-2,108*,75,37*,57*
CCS(=O)(=O)c1nc2ccccc2n1CC(N)=O,·,0,·,·,·,·,·,·
O=C(C[C@H]1CC[C@@H]2[C@H](COC[C@@H](O)CN2C(=O)c2ccncc2)O1)NC1CCC1,97*,·,10,-1,-30,-32,-11,-14
COc1ccccc1C#Cc1ccc([C@@H]2[C@@H](CO)N3CCCCN(CCC(F)(F)F)C[C@H]23)cc1,105*,·,-82*,1,91,110*,98*,104*
C[C@@H]1CN([C@H](C)CO)C(=O)c2cc(NS(=O)(=O)c3cccs3)ccc2O[C@@H](C)CCCCO[C@H]1CN(C)S(=O)(=O)c1ccc(Cl)cc1,·,-1,-70,-1,·,·,·,·
C[C@H](CO)N1C[C@H](C)[C@H](CN(C)S(=O)(=O)c2cccc(F)c2)Oc2ncc(C#Cc3ccc(F)cc3)cc2C1=O,80,1,-68,-3,·,·,·,·
CC(C)C#Cc1ccc2c(c1)O[C@@H](CN(C)C(=O)c1cccc(F)c1)[C@@H](C)CN([C@@H](C)CO)S2(=O)=O,95,0,-72,0,·,·,·,·
C[C@@H]1CN([C@H](C)CO)S(=O)(=O)c2ccc(C3=CCCC3)cc2O[C@H]1CN(C)Cc1ccncc1,115*,2,-65,-1,98*,104*,68*,76*
CC=Cc1ccc2n(c1=O)C[C@H]1[C@H](CO)[C@@H](C(=O)NCc3ccccn3)[C@@H]2N1C (mixture of isomers),+,·,·,1,-18,33,-3,-14
O=C(COc1ccc(Cl)cc1Cl)Nc1ccccc1[N+](=O)[O-],·,0,·,·,·,·,·,·
Cc1ccc(S(=O)(=O)N(C)C[C@H]2OCCCC[C@H](C)Oc3ccc(NC(=O)Nc4ccc(F)cc4)cc3C(=O)N([C@H](C)CO)C[C@@H]2C)cc1,·,0,-68,-1,·,·,·,·
O=C(CSc1nnc(-c2ccncc2)o1)c1ccc2ccccc2c1,·,0,·,·,·,·,·,·
C[C@H](CO)N1C[C@H](C)[C@@H](CN(C)S(=O)(=O)c2cccs2)OCCCC[C@H](C)Oc2ccc(NS(=O)(=O)c3ccc(Cl)cc3)cc2C1=O,102,1,-30,0,·,·,·,·
CC(=O)N1[C@@H]2Cn3c(ccc(/C=C/c4ccccc4)c3=O)[C@H]1[C@@H](C(=O)N(C)C)[C@@H]2CO,+,·,·,-1,68,-8,0,-3
Cc1cc2nc(-c3ccc(C)c(NC(=O)COc4ccc([N+](=O)[O-])cc4)c3)oc2cc1C,·,2,·,·,·,·,·,·
O=C(c1ccc2c(c1)OCO2)N1CCCCN2[C@H](C1)[C@H](c1ccc(-c3ccccc3)cc1)[C@@H]2CO,57,·,-14,0,·,·,·,·
COc1cccc(OCc2nc(-c3ccccc3)no2)c1,·,0,·,·,·,·,·,·
Cc1ccc(-c2ccc([C@H]3[C@@H](CO)N4CCCCN(C(=O)c5ccc(F)cc5)C[C@@H]34)cc2)cc1,113*,·,-13,-1,108*,86,26,105*
Cc1cc(C(=O)CSc2ncn[nH]2)c(C)n1-c1cc(Cl)ccc1Cl,·,3,·,·,·,·,·,·
Cc1ccccc1-c1ccc([C@H]2[C@H](CO)N3CCCCN(C(=O)Nc4ccc(F)cc4)C[C@@H]23)cc1,109*,·,-41,-1,96*,88,42*,106*
C[C@H]1CN([C@@H](C)CO)C(=O)Cc2cc(N(C)C)ccc2O[C@@H]1CN(C)Cc1ccc(Oc2ccccc2)cc1,115*,3,-10,0,104*,48,-10,77*
C[C@@H]1CCCCO[C@@H](CN(C)S(=O)(=O)c2cccs2)[C@H](C)CN([C@H](C)CO)C(=O)c2cc(NC(=O)Nc3ccc(F)cc3)ccc2O1,?,·,-78,-4,108*,42,-15,8
COc1ccc(CCNC(=S)N2CCN(c3ncccn3)CC2)cc1OC,·,0,·,·,·,·,·,·
C/C=C/c1cnc2c(c1)C(=O)N([C@@H](C)CO)C[C@@H](C)[C@@H](CN(C)S(=O)(=O)c1ccc(F)cc1)O2,35,2,4,1,·,·,·,·
SMILES,T cruzi growth-1,IDH1 R132H inh,Pf Dd2 growth,GASC1 inh,T cruzi growth-2,T cruzi growth-3,3T3 cytotox,3T3 cytotox 2
Cc1ccc(S(=O)(=O)N(C)C[C@H]2Oc3c(NC(=O)c4nc5ccccc5s4)cccc3C(=O)N([C@@H](C)CO)C[C@H]2C)cc1,96,1,-56,1,·,·,·,·
CC(=O)N1[C@@H]2c3ccc(/C=C/c4ccccc4)c(=O)n3C[C@H]1[C@H](CO)[C@H]2C(=O)N(C)C,+,·,·,-1,76,17,1,4
CCCC#Cc1ccc([C@@H]2[C@@H](CO)N3CCCCN(S(=O)(=O)CC)C[C@@H]23)cc1,102*,·,14,-2,50,10,30,35*
Cc1cccc(OCC(=O)Nc2ccccc2CO)c1C,·,0,·,·,·,·,·,·
CC(Oc1ccc(F)cc1)C(=O)NCCN1CCOCC1 (stereo unspecified),·,0,·,·,·,·,·,·
C[C@@H]1CN([C@H](C)CO)C(=O)c2cc(NC(=O)C3CCCCC3)ccc2O[C@@H](C)CCCCO[C@H]1CN(C)S(=O)(=O)c1ccc(F)cc1,26,2,-80,-1,·,·,·,·
Cc1ccccc1S(=O)(=O)N(C)C[C@H]1OCc2ccccc2-c2c(n(C)c3ccccc23)C(=O)N([C@H](C)CO)C[C@@H]1C,?,·,-64,-4,96*,56,-17,24*
C[C@H](CO)N1C[C@H](C)[C@@H](CN(C)C(=O)Nc2ccc(C(F)(F)F)cc2)OCCCC[C@H](C)Oc2ccc(NC(=O)CCC(F)(F)F)cc2C1=O,101*,·,-52,-1,108*,89,-8,24
CC(C)CC#Cc1ccc2c(c1)O[C@H](CN(C)C(=O)c1cccc(F)c1)[C@H](C)CN([C@@H](C)CO)S2(=O)=O,120*,0,-64,0,104*,106*,24,104*
